Test results reported in PMC9907071 (Proceedings of the National Academy of Sciences of the …, 2022).
Values after ≈ are worked out from the molar mass of the structure shown. Values joined by “and” are separate entries in the source; they are usually repeats but may differ in a detail not shown here. Equal values may be shown once. Read-outs that look alike come from different tables or passages of the source.

Key:
AbDHODH = target: T1, AbDHODH (Acinetobacter baumannii, UniProt B7GZW7); assay: AbDHODH steady-state rate assay; format: biochemical
T1 sequence (B7GZW7 1-334): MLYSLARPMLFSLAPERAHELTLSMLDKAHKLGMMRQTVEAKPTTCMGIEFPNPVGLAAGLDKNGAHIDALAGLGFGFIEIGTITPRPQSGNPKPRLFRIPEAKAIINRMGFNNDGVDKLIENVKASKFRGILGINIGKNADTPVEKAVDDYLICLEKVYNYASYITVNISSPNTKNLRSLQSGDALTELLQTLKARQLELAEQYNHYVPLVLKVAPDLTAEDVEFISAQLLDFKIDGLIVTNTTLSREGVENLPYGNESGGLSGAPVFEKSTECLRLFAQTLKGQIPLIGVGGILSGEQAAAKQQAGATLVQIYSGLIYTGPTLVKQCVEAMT

A. baumannii AB307-0294 = assay: Antimicrobial susceptibility testing in MM; format: cell-based, Acinetobacter baumannii; conditions: for EC50: Acinetobacter baumannii, AB3070294, 24 h, read-out: AB307 EC50; for uracil rescue of growth: AB307, 0.2 mM uracil; for cidal or static activity by CFU vs initial inoculum: AB307 and HUMC1, DSM186 at >1 µg/mL, DSM161 at highest concentrations assessed
[1] = test system: A. baumannii HUMC1 (CR-XDR); assay: Antimicrobial susceptibility testing in MM; format: cell-based, Acinetobacter baumannii; conditions: for EC50 / MIC: Acinetobacter baumannii, 24 h; for EC50: read-out: HUMC EC50
HsDHODH [2] = target: T2, HsDHODH (Homo sapiens, UniProt Q02127); conditions: read-out: HsDHODH IC50; previously reported; ref [25], [27]; cited from earlier work
A. baumannii LAC-4 (MDR) = assay: Antimicrobial susceptibility testing in MM; format: cell-based; conditions: Acinetobacter baumannii, 24 h; for EC50: read-out: LAC-4 EC50; for MIC: read-out: LAC-4 MIC
Summary of the method: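 Overnight (18 h) cultures in minimal medium (MM) plus casamino acids were diluted 1:1,000 and titred on LB plates. Test compound (in DMSO) was added at various concentrations, giving about 5 × 10^5 CFU/mL final. Medium-only and DMSO wells served as controls. Plates were shaken at 37 °C for 24 h, reading Å600 every 15 min. […] There were 2–4 technical replicates per concentration, and results are mean ± SEM of multiple independent studies.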

A. baumannii AB307 [3] = assay: Time-kill assay; format: cell-based, Acinetobacter baumannii; conditions: DSM186 1 µg/mL, DSM161 17.5 µg/mL, meropenem 1 µg/mL
Summary of the method: (§1)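 Time-kill assays were run in pyrimidine-deficient MM at a fixed compound concentration: 1 µg/mL (2.9 µM) or 17.5 µg/mL (50 µM). Untreated and meropenem 1 µg/mL (2.6 µM) comparators were included. CFU was enumerated over time against the starting inoculum. Data are mean ± SEM of 2–4 independent studies, each with 2–5 technical replicates.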

A. baumannii AB307ΔpyrD = assay: Time-kill assay; format: cell-based, Acinetobacter baumannii; conditions: pyrimidine-deficient medium
[4] = test system: A. baumannii AB307-0294 isolates; assay: Susceptibility of AB307-0294 isolates recovered from DSM161-treated mice; format: cell-based, Acinetobacter baumannii; conditions: eight independent colonies of AB307 from three animals
Summary of the method: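 Neutropenic BALB/c mice were infected in the thigh with AB307 and given test compound orally at 100 mg/kg at 0 and 12 h. Eight independent colonies were recovered from three sites in three animals and retested. MIC was determined by CFU at 24 h in MM, defined as growth within ± ½ log of the starting inoculum.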

HsDHODH [5] = target: T2, HsDHODH; assay: biochemical
A. baumannii HUMC1 = assay: Time-kill assay; format: cell-based, Acinetobacter baumannii; conditions: DSM186 1 µg/mL, meropenem 1 µg/mL
Summary of the method: as §1

A. baumannii AB307 [6] = assay: Efflux and permeability assay; format: cell-based, Acinetobacter baumannii; conditions: DSM186 0.015 µg/mL
A. baumannii strains = assay: DSM186 on a panel of A. baumannii strains; format: cell-based, Acinetobacter baumannii; conditions: for MIC: Acinetobacter baumannii
Microsomal stability [7] = format: in vitro ADME; conditions: human liver microsomes
Microsomal stability [8] = format: in vitro ADME; conditions: mouse microsomes
[9] = read-out: MIC as measured by CFU

T2 sequence (Q02127 whole entry): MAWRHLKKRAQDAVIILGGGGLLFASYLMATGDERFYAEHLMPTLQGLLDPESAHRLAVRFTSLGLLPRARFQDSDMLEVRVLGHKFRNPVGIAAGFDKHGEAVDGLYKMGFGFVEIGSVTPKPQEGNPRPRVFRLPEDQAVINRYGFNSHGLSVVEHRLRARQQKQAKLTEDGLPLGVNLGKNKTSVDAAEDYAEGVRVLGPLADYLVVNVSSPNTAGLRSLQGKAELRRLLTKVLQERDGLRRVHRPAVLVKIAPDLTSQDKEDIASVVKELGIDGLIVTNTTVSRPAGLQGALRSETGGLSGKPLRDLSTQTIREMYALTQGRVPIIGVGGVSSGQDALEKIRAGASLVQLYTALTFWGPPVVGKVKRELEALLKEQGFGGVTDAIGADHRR

Structure (SMILES) | IC50 (AbDHODH) [nM] | EC50 (A. baumannii AB307-0294) [nM] | EC50 [1] [nM] | MIC ([1]; read-out: HUMC MIC) | uracil rescue of growth (A. baumannii AB307-0294) | EC50 (A. baumannii LAC-4 (MDR)) [nM] | MIC (A. baumannii LAC-4 (MDR)) | time-kill: CFU over time vs starting inoculum (A. baumannii AB307 [3]) | also measured
Cc1cc(Nc2ccc(C(F)(F)F)c(F)c2)n2ncnc2n1 [DSM125] | 910 ± 70 | 9600 | 34000 | 51 µM and 16 µg/mL | – | – | – | – | IC50 (HsDHODH [2]): > 100000 nM
Cc1cc(Nc2ccc(S(F)(F)(F)(F)F)cc2)n2ncnc2n1 [DSM161] | 300 ± 110 | 1400 ± 300 | 8400 ± 850 | 25 µM and 8.8 µg/mL | uracil rescue was also demonstrated | 4400 ± 470 | 25 µM and 8.8 µg/mL | decreased below the starting inoculum | cidal or static activity by CFU vs initial inoculum (A. baumannii AB307-0294): bacteriostatic; fold MIC by CFU higher than MIC by absorbance assay (A. baumannii AB307-0294; both strains (AB307, HUMC1)): 10 fold; MIC [1, 9]: 50 µM and 17.5 µg/mL; fold difference in potency, drug-resistant strains vs drug-sensitive AB307 ([1]; HUMC1 and LAC-4 vs AB307): 3–6 fold; time-kill: killing of DHODH deletion mutant (A. baumannii AB307ΔpyrD): neither DSM186 nor DSM161 caused increased killing; change in MIC (by CFU) of colonies recovered from treated animals [4]: no change in MIC; IC50 (HsDHODH [2]): > 100000 nM
Cc1cc(Nc2ccc(S(F)(F)(F)(F)F)cc2)n2ccnc2n1 [DSM186] | 28 ± 3.8 | 53 ± 8.2 | 170 ± 3.3 | 0.78 µM and 0.27 µg/mL | rescued by the addition of uracil | 170 ± 33 | 1.3 µM and 0.45 µg/mL | decreased below the starting inoculum | IC50 (HsDHODH [5]): > 100000 nM; cidal or static activity by CFU vs initial inoculum (A. baumannii AB307-0294): cidal activity; MIC [1, 9]: 1.6 µM and 0.55 µg/mL; uracil rescue of growth ([1]; HUMC1, 0.2 mM uracil): rescued by the addition of uracil; time-kill: CFU over time vs starting inoculum (A. baumannii HUMC1): decreased below the starting inoculum; time-kill: killing of DHODH deletion mutant (A. baumannii AB307ΔpyrD): neither DSM186 nor DSM161 caused increased killing; effect of combination of PAβN and PMBN on activity (A. baumannii AB307 [6]): less active than PMBN alone; effect of efflux inhibitor PAβN on activity (A. baumannii AB307 [6]; PAβN 70 µg/mL): somewhat increased the activity; effect of permeability-increasing agent PMBN on activity (A. baumannii AB307 [6]; PMBN 64 µg/mL): somewhat increased the activity; concentration inhibiting growth by CFU (A. baumannii strains; 17/23 strains, relative to starting inoculum (± ½ log) at 24 h): 1 µg/mL and 2.9 µM; activity across strains tested (A. baumannii strains; 30 strains including 12 CR-XDR isolates): active against all the 30 strains tested; MIC (A. baumannii strains; read-out: MIC assessed by Å600): 0.11 to 1.09 µg/mL (≈ 0.314 to 3.11 µM); MIC (A. baumannii strains; read-out: minimal inhibitory concentration): ≤ 1 µg/mL; concentration inhibiting growth by CFU (A. baumannii strains; remaining six strains): 2 µg/mL and 5.8 µM; metabolic stability (Microsomal stability [7]): metabolically stable; metabolic stability (Microsomal stability [8]): less stable
Cc1cc(Nc2ccc3c(c2)CCCC3)n2ccnc2n1 [DSM187] | 170 | – | – | – | – | – | – | – | –
Cc1cc(Nc2ccc(C(F)(F)F)cc2)c2ccccc2n1 [DSM250] | 85 ± 15 | 380 ± 140 | – | – | uracil rescue was also demonstrated | 1600 | 12.5 µM and 3.8 µg/mL | – | IC50 (HsDHODH [5]): > 100000 nM; concentrations showing some off-target activity (A. baumannii AB307-0294; AB307, uracil rescue study): above 10 µM
Cc1cc(Nc2ccc(S(F)(F)(F)(F)F)cc2)n2nc(C(C)(F)F)nc2n1 [DSM265] | 590 ± 160 | 2700 ± 210 | – | – | uracil rescue was also demonstrated | – | – | – | –
C[C@@H](O)[C@H]1C(=O)N2C(C(=O)O)=C(S[C@@H]3CN[C@H](C(=O)N(C)C)C3)[C@H](C)[C@H]12 [meropenem, reference compound] | – | – | – | – | – | – | – | decreased below the starting inoculum | –
